ChEMBL document CHEMBL1140037, “Effect of cathepsin K inhibitors on bone resorption” (J Med Chem, 2008)
Active and inactive are the calls of the source. No cut-off for these calls is given here.

Tests used:
[1] = Half life in Sprague-Dawley rat at 4 umol/mL/kg, iv; type: ADME, organism-based; conditions: in vivo
Procedure, shortened: (§1)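 Male Sprague-Dawley rats, cassette dosing, iv and oral. Plasma levels by LC-MS/MS. Half-life is the noncompartmental terminal elimination estimate. Clearance, steady-state volume of distribution and bioavailability derived from the profiles.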

[2] = target: Procathepsin L (Homo sapiens, UniProt P07711); assay: Inhibition of human recombinant cathepsin L by fluorescence assay
Procedure, shortened: (§2)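 Recombinant human cathepsins K, L and S, inhibition read in a fluorescence assay; IC50 values reported.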

[3] = target: T1, Cathepsin K (Rattus norvegicus, UniProt O35186); assay: Inhibition of rat recombinant cathepsin K expressed in Sf21 cells by fluorescence assay
T1 sequence (O35186 whole entry): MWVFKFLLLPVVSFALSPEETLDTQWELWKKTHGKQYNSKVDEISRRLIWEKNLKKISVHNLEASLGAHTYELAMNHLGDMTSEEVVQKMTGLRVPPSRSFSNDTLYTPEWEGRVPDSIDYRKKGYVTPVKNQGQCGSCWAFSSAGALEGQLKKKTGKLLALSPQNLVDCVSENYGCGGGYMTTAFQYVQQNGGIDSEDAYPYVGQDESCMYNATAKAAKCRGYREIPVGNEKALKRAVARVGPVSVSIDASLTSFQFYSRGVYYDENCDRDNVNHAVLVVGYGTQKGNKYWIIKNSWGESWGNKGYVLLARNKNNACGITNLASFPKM

[4] = Volume of distribution at steady state in Sprague-Dawley rat at 4 umol/mL/kg, iv; type: ADME, organism-based; conditions: in vivo, read-out: Vdss; procedure, shortened: as §1
[5] = target: Cathepsin S (Homo sapiens, UniProt P25774); assay: Inhibition of human recombinant cathepsin S by fluorescence assay; procedure, shortened: as §2
[6] = target: T2, Cathepsin K (Homo sapiens, UniProt P43235); assay: Inhibition of human recombinant cathepsin K by fluorescence assay; procedure, shortened: as §2
T2 sequence (P43235 whole entry): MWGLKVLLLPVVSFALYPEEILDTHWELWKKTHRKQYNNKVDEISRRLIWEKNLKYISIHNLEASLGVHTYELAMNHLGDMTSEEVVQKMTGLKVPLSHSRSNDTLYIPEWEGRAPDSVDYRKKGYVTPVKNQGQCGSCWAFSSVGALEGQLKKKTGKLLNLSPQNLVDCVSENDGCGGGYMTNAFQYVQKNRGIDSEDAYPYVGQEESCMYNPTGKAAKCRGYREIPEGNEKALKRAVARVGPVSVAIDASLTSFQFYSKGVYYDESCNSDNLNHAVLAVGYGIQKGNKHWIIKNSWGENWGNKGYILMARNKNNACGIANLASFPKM

[7] = tested on: Rattus norvegicus; assay: (§3) Bioavailability in Sprague-Dawley rat at 10 umol/5 mL/kg, po; type: ADME, organism-based; conditions: in vivo; procedure, shortened: as §1
[8] = Plasma clearance in Sprague-Dawley rat at 4 umol/mL/kg, iv; type: ADME, organism-based; procedure, shortened: as §1
[9] = Drug level in Sprague-Dawley rat serum at 100 mg/kg/day, po for 11 days measured on 25 hrs after final administration; type: ADME, organism-based; parameters: route oral; conditions: read-out: Drug uptake
Procedure, shortened: (§4)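 Rats dosed orally with 100 mg/kg once daily for 11 days. Compound concentration in bone marrow and serum measured 25 h after the final dose on day 11. BM/serum ratio calculated from the two concentrations.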

[10] = tested on: Rattus norvegicus; assay: Antibone resorptive activity in Sprague-Dawley rat assessed as inhibition of cathepsin K-mediated C-terminal telopeptidase of type 1 collagen degradation at 100 mg/kg/day, po for 11 days measured on 24 hrs after final administration by RatLaps ELISA; type: functional; parameters: scale not given: the % may be the effect or the level left
Procedure, shortened: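 Intact rats dosed orally with 100 mg/kg once daily for 11 days. Urine collected for 24 h after the final dose on day 11; CTx measured by RatLaps ELISA. Inhibition expressed as percentage of vehicle-treated controls.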

[11] = Half life in Sprague-Dawley rat at 1 mg/mL/kg, iv; type: ADME, organism-based; conditions: in vivo
[12] = Ratio of drug level in bone marrow to serum in po dosed Sprague-Dawley rat; type: ADME, organism-based; conditions: in vivo; procedure, shortened: as §4
[13] = Plasma clearance in Sprague-Dawley rat at 1 mg/mL/kg, iv; type: ADME, organism-based
[14] = Volume of distribution at steady state in Sprague-Dawley rat at 1 mg/mL/kg, iv; type: ADME, organism-based; conditions: in vivo, read-out: Vdss
[15] = Bioavailability in Sprague-Dawley rat at 3 mg/5 mL/kg, po; type: ADME, organism-based; conditions: in vivo
[16] = Drug level in Sprague-Dawley rat bone marrow at 100 mg/kg/day, po for 11 days measured on 25 hrs after final administration; type: ADME, organism-based; parameters: route oral; conditions: read-out: Drug uptake; procedure, shortened: as §4
[17] = as §3; type: ADME, organism-based; conditions: Sprague-Dawley, in vivo, 10 umol/5 mL/kg; procedure, shortened: as §1
[18] = tested on: Cynomolgus monkey; assay: Antibone resorptive activity in cynomolgus monkey assessed as reduction of cathepsin K-mediated C-terminal telopeptidase of type 1 collagen degradation at 2 mg/kg/day, po measured after 8 hrs after 14 days of administration by CrossLaps ELISA; type: functional, organism-based; conditions: Macaca fascicularis
Procedure, shortened: (§5)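 Cynomolgus monkeys given 2 mg/kg orally once daily for 14 days. CTx measured by CrossLaps ELISA before and 8 h after dosing on day 1 and on days 7 and 14, and at 24 h after the first dose. Vehicle group run in parallel to allow for daily CTx fluctuation. Means and SEM, n = 4, 5; t-test against vehicle control.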

[19] = tested on: Cynomolgus monkey; assay: Antibone resorptive activity in cynomolgus monkey assessed as reduction of C-terminal telopeptidase of type 1 collagen degradation at 2 mg/kg/day, po measured before 8 hrs after 7 days of administration by CrossLaps ELISA; type: functional, organism-based; conditions: Macaca fascicularis; procedure, shortened: as §5
[20] = tested on: Cynomolgus monkey; assay: Antibone resorptive activity in cynomolgus monkey assessed as reduction of C-terminal telopeptidase of type 1 collagen degradation at 2 mg/kg/day, po measured before 8 hrs after 14 days of administration by CrossLaps ELISA; type: functional, organism-based; conditions: Macaca fascicularis; procedure, shortened: as §5
[21] = tested on: Cynomolgus monkey; assay: Toxicity in cynomolgus monkey at 2 mg/kg/day, po for 14 days; type: organism-based, Macaca fascicularis; parameters: route oral; conditions: in vivo, 336 h
[22] = tested on: Cynomolgus monkey; assay: Antibone resorptive activity in cynomolgus monkey assessed as reduction of C-terminal telopeptidase of type 1 collagen degradation at 2 mg/kg/day, po measured after 24 hrs after first administration by CrossLaps ELISA; type: functional, organism-based; conditions: Macaca fascicularis; procedure, shortened: as §5
[23] = tested on: Cynomolgus monkey; assay: Antibone resorptive activity in cynomolgus monkey assessed as reduction of C-terminal telopeptidase of type 1 collagen degradation at 2 mg/kg/day, po measured after 8 hrs after 7 days of administration by CrossLaps ELISA; type: functional, organism-based; conditions: Macaca fascicularis; procedure, shortened: as §5
[24] = tested on: Cynomolgus monkey; assay: Antibone resorptive activity in cynomolgus monkey assessed as reduction of C-terminal telopeptidase of type 1 collagen degradation at 2 mg/kg/day, po measured before 8 hrs after first administration by CrossLaps ELISA; type: functional, organism-based; conditions: Macaca fascicularis; procedure, shortened: as §5

Chain of Cathepsin S (P25774 whole entry): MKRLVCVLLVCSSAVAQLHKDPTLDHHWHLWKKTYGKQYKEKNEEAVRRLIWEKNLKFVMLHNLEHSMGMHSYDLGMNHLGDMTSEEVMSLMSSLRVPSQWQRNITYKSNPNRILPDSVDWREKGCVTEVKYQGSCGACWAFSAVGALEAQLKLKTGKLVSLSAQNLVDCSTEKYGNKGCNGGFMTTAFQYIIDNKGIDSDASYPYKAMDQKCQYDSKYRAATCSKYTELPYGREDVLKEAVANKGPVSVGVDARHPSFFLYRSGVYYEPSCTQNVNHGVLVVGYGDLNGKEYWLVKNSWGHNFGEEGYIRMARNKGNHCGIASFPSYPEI
Chain of Procathepsin L (P07711 whole entry): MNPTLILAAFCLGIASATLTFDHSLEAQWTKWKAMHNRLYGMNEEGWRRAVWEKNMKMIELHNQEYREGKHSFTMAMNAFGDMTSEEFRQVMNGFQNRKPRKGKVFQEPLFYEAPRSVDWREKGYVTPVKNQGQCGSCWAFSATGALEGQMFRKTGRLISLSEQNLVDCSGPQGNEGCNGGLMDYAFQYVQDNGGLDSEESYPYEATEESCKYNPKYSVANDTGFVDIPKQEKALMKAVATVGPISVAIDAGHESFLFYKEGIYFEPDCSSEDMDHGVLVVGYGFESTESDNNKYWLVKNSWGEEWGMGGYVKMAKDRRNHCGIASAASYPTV

Compound CC(C)(C)Cn1c(CN2C(=O)NC3(CCNCC3)C2=O)cc2cnc(C#N)nc21 has a half-life [1] of 198 min, an IC50 [2] of over 1000 nM and an IC50 [3] of 76 nM. The Vd [4] was 59.2 L/kg, the IC50 [5] was over 1000 nM and the IC50 [6] was under 1 nM. The Activity [7] was “Not Active” and the clearance [8] was 245 mL/min/kg.

For CC(C)(C)Cn1c(CN2C(=O)C3(CCNCC3)c3cc(F)ccc32)cc2cnc(C#N)nc21, the concentration at 25 h [9] was 1200 nM, the Activity [10] was 36.2% and the half-life [11] was 396 min. For the same compound, the Drug uptake [12] was 99, the clearance [13] was 132 mL/min/kg and the IC50 [3] was 78 nM. It also gave a Vd [14] of 78.4 L/kg, a bioavailability [15] of 36% and a concentration at 25 h [16] of 119 µM.

With CCCN1CCC2(CC1)NC(=O)N(Cc1cc3cnc(C#N)nc3n1CC(C)(C)C)C2=O the half-life [1] was 168 min, the concentration at 25 h [9] was 133 nM and the Activity [10] was 89.9%. For the same compound, the Drug uptake [12] was 132, the IC50 [3] was 27 nM and the Vd [4] was 17.3 L/kg. The bioavailability [17] was 49%, the concentration at 25 h [16] was 17.6 µM and the clearance [8] was 85 mL/min/kg.

COc1ccc2c(c1)C1(CCNCC1)C(=O)N2Cc1cc2cnc(C#N)nc2n1CC(C)(C)C showed a concentration at 25 h [9] of 288 nM, an Activity [10] of 68% and a half-life [11] of 294 min. The IC50 [2] was over 1000 nM, the Drug uptake [12] was 159 and the clearance [13] was 182 mL/min/kg. The IC50 [3] was 44 nM, the Vd [14] was 73.6 L/kg and the IC50 [5] was over 1000 nM. It also gave an IC50 [6] of under 1 nM, a bioavailability [15] of 29% and a concentration at 25 h [16] of 45.8 µM.

For CN1C(=O)NC2(CCN(Cc3cc4cnc(C#N)nc4n3CC(C)(C)C)CC2)C1=O, the half-life [1] was 84 min, the concentration at 25 h [9] was 64 nM and the Activity [10] was 6.8%. It also gave a Drug uptake [12] of 4.7, an IC50 [3] of 12 nM and a Vd [4] of 4.3 L/kg. It also gave a bioavailability [17] of 144%, a concentration at 25 h [16] of 0.302 µM and a clearance [8] of 35 mL/min/kg.

In the case of CC(C)(C)Cn1c(CN2C(=O)CC3(CCNCC3)C2=O)cc2cnc(C#N)nc21, the concentration at 25 h [9] is reported as 960 nM, the Activity [18] is reported as “Active” and the Activity [19] is reported as “Active”. For the same compound, the Activity [10] was 73.2%, the Activity [20] was “Active” and the half-life [11] was 282 min. For the same compound, the Drug uptake [12] was 34.9, the clearance [13] was 238 mL/min/kg and the IC50 [3] was 30 nM. The Activity [21] was “Non-toxic”, the Activity [22] was “Active” and the Vd [14] was 97.2 L/kg. The bioavailability [15] was 98%, the concentration at 25 h [16] was 33.5 µM and the Activity [23] was “Active”. For the same compound, the Activity [24] was “Active”.

Compound CC(C)(C)Cn1c(CN2CCC3(CC2)NC(=O)NC3=O)cc2cnc(C#N)nc21 has a half-life [1] of 96 min, a concentration at 25 h [9] of 557 nM and an Activity [10] of -7.9%. The IC50 [2] was over 1000 nM, the Drug uptake [12] was 0.7 and the Vd [4] was 5.9 L/kg. It also gave an IC50 [5] of over 1000 nM, an IC50 [6] of under 1 nM and a bioavailability [17] of 42%. The concentration at 25 h [16] was 0.381 µM and the clearance [8] was 78.3 mL/min/kg.

For CCCN1C(=O)NC2(CCN(Cc3cc4cnc(C#N)nc4n3CC(C)(C)C)CC2)C1=O, the half-life [1] was 114 min, the concentration at 25 h [9] was 545 nM and the Activity [10] was 11.3%. For the same compound, the IC50 [2] was over 1000 nM, the Drug uptake [12] was 1.5 and the Vd [4] was 6.7 L/kg. For the same compound, the IC50 [5] was over 1000 nM, the IC50 [6] was under 1 nM and the bioavailability [17] was 58%. The concentration at 25 h [16] was 0.832 µM and the clearance [8] was 45 mL/min/kg.
